Two compounds from ChEMBL document CHEMBL3627646, “Synthesis and biological activity of amino acid derivatives of avarone and its model compound” (Bioorg Med Chem, 2015) can be followed below.

Broadly, the IC50 is the concentration at which inhibition is half-maximal. Broadly, the MIC is the least concentration at which growth counts as inhibited. Read a low MIC as greater potency. What is called LC50 is the concentration lethal to half of the exposed cells or organisms.

≈ marks a conversion by molar mass, not a printed value.

Test system in the first series: not listed separately
Kind of series: Cytotoxicity against human Fem-X cells assessed as cell survival after 72 hrs by MTT assay. Format: functional, cell-based.
Conditions: not given
An outline of the steps: (§1)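 Cells seeded (HeLa 2000, MDA-MB-453 3000, others 5000 per well), treated 24 h later (K562 after 2 h). Five double-diluted final concentrations, 200–12.5 μM, from 10 mM DMSO stocks, in RPMI-1640 with 10% FBS, pH 7.2, 72 h. MTT 4 h at 37 °C, SDS added, A570 read next day. Survival relative to medium control; IC50 from survival curves; triplicate; cisplatin positive control.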
A general note: Formazan colour is commonly taken as a measure of viable cells.
Consider `CC1=CCC[C@H]2[C@](C)(CC3=CC(=O)C=C(N[C@@H](Cc4ccccc4)C(=O)O)C3=O)[C@@H](C)CC[C@]12C`, for which the IC50 is 17.3 µM.

Consider `CC(C)(C)C1=CC(=O)C=C(NCCC(=O)O)C1=O`, for which the IC50 is 28.4 µM.

For a further series, the system named is Staphylococcus aureus. Kind of series: Antibacterial activity against Staphylococcus aureus ATCC 6538 after 24 hrs by microbroth double dilution method. As to conditions: ATCC 6538, 24 h. Format: functional. The method in brief: (§2)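 Microbroth double dilution in Mueller Hinton broth; compound stock 10 mg/mL in DMSO serially halved across rows. Wells inoculated with 10 μL culture at 10^6 cells/mL, incubated 37 °C for 24 h. Amikacin row as positive control, DMSO row as negative control. MIC taken as lowest concentration inhibiting bacterial growth.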
On the technique in general: In broth dilution the organism is exposed to a series of concentrations in liquid medium.
For the compound `CC1=CCC[C@H]2[C@](C)(CC3=CC(=O)C=C(N[C@@H](Cc4ccccc4)C(=O)O)C3=O)[C@@H](C)CC[C@]12C`, the minimum inhibitory concentration (MIC) is 10.3 µM (≈ 4.91 µg/mL).

Consider `CC(C)(C)C1=CC(=O)C=C(NCCC(=O)O)C1=O`, for which the minimal inhibitory concentration (MIC) turned out to be 625 µM (≈ 157 µg/mL). This MIC lies about 61-fold higher than the previous one.

Another series deals with Salmonella enterica. Description: Antibacterial activity against Salmonella enterica ATCC 13076 after 24 hrs by microbroth double dilution method. The class given is functional. As to conditions: ATCC 13076, 24 h. The method in brief:
as §2
As to `CC1=CCC[C@H]2[C@](C)(CC3=CC(=O)C=C(N[C@@H](Cc4ccccc4)C(=O)O)C3=O)[C@@H](C)CC[C@]12C`, the minimum inhibitory concentration (MIC) came out at 20.6 µM (≈ 9.81 µg/mL).

The compound `CC(C)(C)C1=CC(=O)C=C(NCCC(=O)O)C1=O` returned an MIC of 2490 µM (≈ 625 µg/mL).

The subject of another series is Escherichia coli. Description: Antibacterial activity against Escherichia coli ATCC 25922 after 24 hrs by microbroth double dilution method. The class given is functional. As to conditions: ATCC 25922, 24 h. An outline of the steps: as §2
`CC1=CCC[C@H]2[C@](C)(CC3=CC(=O)C=C(N[C@@H](Cc4ccccc4)C(=O)O)C3=O)[C@@H](C)CC[C@]12C`: the MIC amounted to 10.3 µM (≈ 4.91 µg/mL).

In turn, `CC(C)(C)C1=CC(=O)C=C(NCCC(=O)O)C1=O` came in with a minimal inhibitory concentration (MIC) of 1250 µM (≈ 313 µg/mL).

In another series the test system is Clostridium sporogenes. Description: Antibacterial activity against Clostridium sporogenes ATCC 19404 after 24 hrs by microbroth double dilution method. The class given is functional. The note with it: ATCC 19404, 24 h. The method in brief:
as §2
In turn, `CC1=CCC[C@H]2[C@](C)(CC3=CC(=O)C=C(N[C@@H](Cc4ccccc4)C(=O)O)C3=O)[C@@H](C)CC[C@]12C` had an MIC of 82.1 µM (≈ 39.1 µg/mL).

Compound `CC(C)(C)C1=CC(=O)C=C(NCCC(=O)O)C1=O` yielded a minimal inhibitory concentration (MIC) of 1250 µM (≈ 313 µg/mL).

Another series concerns Aspergillus brasiliensis. Description: Antifungal activity against Aspergillus brasiliensis ATCC 16404 after 24 hrs by microbroth double dilution method. The class given is functional. The note with it: ATCC 16404, 24 h.
`CC1=CCC[C@H]2[C@](C)(CC3=CC(=O)C=C(N[C@@H](Cc4ccccc4)C(=O)O)C3=O)[C@@H](C)CC[C@]12C` had a minimal inhibitory concentration (MIC) of 1320 µM (≈ 626 µg/mL).

Compound `CC(C)(C)C1=CC(=O)C=C(NCCC(=O)O)C1=O` gave a minimum inhibitory concentration (MIC) of 2490 µM (≈ 626 µg/mL).

The test system of a further series is Micrococcus flavus. Kind of series: Antibacterial activity against Micrococcus flavus ATCC 10240 after 24 hrs by microbroth double dilution method. As to conditions: ATCC 10240, 24 h. The class given is functional. An outline of the steps: as §2
Compound `CC1=CCC[C@H]2[C@](C)(CC3=CC(=O)C=C(N[C@@H](Cc4ccccc4)C(=O)O)C3=O)[C@@H](C)CC[C@]12C` returned a minimal inhibitory concentration (MIC) of 82.1 µM (≈ 39.1 µg/mL).

For `CC(C)(C)C1=CC(=O)C=C(NCCC(=O)O)C1=O`, the lowest concentration to inhibit growth (MIC) was 2490 µM (≈ 625 µg/mL). This MIC lies about 30-fold higher than the previous one.

For a further series, the system named is Pseudomonas aeruginosa. Kind of series: Antibacterial activity against Pseudomonas aeruginosa ATCC 9027 after 24 hrs by microbroth double dilution method. The class given is functional. As to conditions: ATCC 9027, 24 h. The method in brief:
as §2
With `CC1=CCC[C@H]2[C@](C)(CC3=CC(=O)C=C(N[C@@H](Cc4ccccc4)C(=O)O)C3=O)[C@@H](C)CC[C@]12C`, the minimum inhibitory concentration (MIC) turned out to be 20.6 µM (≈ 9.81 µg/mL). In other words, the double-digit micromolar range.

In turn, `CC(C)(C)C1=CC(=O)C=C(NCCC(=O)O)C1=O` came in with an MIC of 2490 µM (≈ 625 µg/mL).

The next series concerns Artemia salina. Kind of series: Cytotoxicity in Brine shrimp assessed as nauplii mortality after 24 hrs. Format: organism-based. As to conditions: in vivo. An outline of the steps: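 Artemia salina eggs hatched in aerated tap water with dried yeast at 18–20 °C under illumination for 48 h, and freshly hatched nauplii were used. Compounds in DMSO (0.01–1 mg) were added to 950 µL artificial seawater containing 10–20 nauplii, with 5% final DMSO. After 24 h under illumination at room temperature, dead and surviving nauplii were counted and statistically analysed.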
`CC1=CCC[C@H]2[C@](C)(CC3=CC(=O)C=C(N[C@@H](Cc4ccccc4)C(=O)O)C3=O)[C@@H](C)CC[C@]12C`: the LC50 is 96.7 ppm.

For the compound `CC(C)(C)C1=CC(=O)C=C(NCCC(=O)O)C1=O`, the LC50 was 833.2 ppm.

A further series relates to Proteus hauseri. Description: Antibacterial activity against Proteus hauseri ATCC 13315 after 24 hrs by microbroth double dilution method. The class given is functional. As to conditions: ATCC 13315, 24 h. An outline of the steps:
as §2
`CC1=CCC[C@H]2[C@](C)(CC3=CC(=O)C=C(N[C@@H](Cc4ccccc4)C(=O)O)C3=O)[C@@H](C)CC[C@]12C`: the lowest concentration to inhibit growth (MIC) was 82.1 µM (≈ 39.1 µg/mL).

For `CC(C)(C)C1=CC(=O)C=C(NCCC(=O)O)C1=O`, the minimal inhibitory concentration (MIC) worked out at 2490 µM (≈ 625 µg/mL).

The subject of another series is Candida albicans. Kind of series: Antifungal activity against Candida albicans ATCC 10231 after 24 hrs by microbroth double dilution method. Format: functional. The note with it: ATCC 10231, 24 h.
In the case of `CC1=CCC[C@H]2[C@](C)(CC3=CC(=O)C=C(N[C@@H](Cc4ccccc4)C(=O)O)C3=O)[C@@H](C)CC[C@]12C`, the minimum inhibitory concentration (MIC) amounted to 164 µM (≈ 78.1 µg/mL).

Compound `CC(C)(C)C1=CC(=O)C=C(NCCC(=O)O)C1=O` gave an MIC of 626 µM (≈ 157 µg/mL). Compared with the last compound, the MIC is about 3.8-fold higher.

The test system of a further series is Micrococcus luteus. Description: Antibacterial activity against Micrococcus luteus ATCC 4698 after 24 hrs by microbroth double dilution method. Format: functional. The note with it: ATCC 4698, 24 h. An outline of the steps:
as §2
Compound `CC1=CCC[C@H]2[C@](C)(CC3=CC(=O)C=C(N[C@@H](Cc4ccccc4)C(=O)O)C3=O)[C@@H](C)CC[C@]12C` gave an MIC of 10.3 µM (≈ 4.91 µg/mL).

For the compound `CC(C)(C)C1=CC(=O)C=C(NCCC(=O)O)C1=O`, the minimal inhibitory concentration (MIC) came out at 1250 µM (≈ 313 µg/mL).

For another series, the system named is MDA-MB-453. Kind of series: Cytotoxicity against human MDA-MB-453 cells assessed as cell survival after 72 hrs by MTT assay. Format: functional, cell-based. As to conditions: MDA-MB-453, 72 h. An outline of the steps:
as §1
`CC1=CCC[C@H]2[C@](C)(CC3=CC(=O)C=C(N[C@@H](Cc4ccccc4)C(=O)O)C3=O)[C@@H](C)CC[C@]12C`: the IC50 was 16.6 µM.

As to `CC(C)(C)C1=CC(=O)C=C(NCCC(=O)O)C1=O`, the IC50 worked out at 94.1 µM.

A further series has as its system HeLa. Kind of series: Cytotoxicity against human HeLa cells assessed as cell survival after 72 hrs by MTT assay.
Conditions: not given
The class given is functional, cell-based. The method in brief: as §1
`CC1=CCC[C@H]2[C@](C)(CC3=CC(=O)C=C(N[C@@H](Cc4ccccc4)C(=O)O)C3=O)[C@@H](C)CC[C@]12C`: the IC50 amounted to 14.6 µM.

On to `CC(C)(C)C1=CC(=O)C=C(NCCC(=O)O)C1=O`, for which the IC50 stood at 47.1 µM.

The test system of the next series is MRC5. Kind of series: Cytotoxicity against human MRC5 cells assessed as cell survival after 72 hrs by MTT assay. Format: cell-based. The note with it: MRC5, 72 h. An outline of the steps:
as §1
As to `CC1=CCC[C@H]2[C@](C)(CC3=CC(=O)C=C(N[C@@H](Cc4ccccc4)C(=O)O)C3=O)[C@@H](C)CC[C@]12C`, the IC50 is above 200 µM.

Regarding `CC(C)(C)C1=CC(=O)C=C(NCCC(=O)O)C1=O`, the IC50 is above 200 µM.

The subject of another series is Bacillus subtilis. Kind of series: Antibacterial activity against Bacillus subtilis ATCC 6633 after 24 hrs by microbroth double dilution method. The class given is functional. The note with it: ATCC 6633, 24 h. An outline of the steps:
as §2
Compound `CC1=CCC[C@H]2[C@](C)(CC3=CC(=O)C=C(N[C@@H](Cc4ccccc4)C(=O)O)C3=O)[C@@H](C)CC[C@]12C` gave an MIC of 20.6 µM (≈ 9.81 µg/mL).

`CC(C)(C)C1=CC(=O)C=C(NCCC(=O)O)C1=O` came in with a minimum inhibitory concentration (MIC) of 2490 µM (≈ 625 µg/mL). Against the preceding compound, the MIC is about 120-fold higher.

Another series has as its system K562. Description: Cytotoxicity against human K562 cells assessed as cell survival after 72 hrs by MTT assay. Format: functional, cell-based. The note with it: K562, 72 h. An outline of the steps:
as §1
Turning to `CC1=CCC[C@H]2[C@](C)(CC3=CC(=O)C=C(N[C@@H](Cc4ccccc4)C(=O)O)C3=O)[C@@H](C)CC[C@]12C`, the half-maximal inhibitory concentration (IC50) turned out to be 20.5 µM.

Regarding `CC(C)(C)C1=CC(=O)C=C(NCCC(=O)O)C1=O`, the IC50 stood at 67 µM.

A further series concerns A549. Description: Cytotoxicity against human A549 cells assessed as cell survival after 72 hrs by MTT assay. The class given is functional, cell-based. As to conditions: A549, 72 h. The method in brief: as §1
In the case of `CC1=CCC[C@H]2[C@](C)(CC3=CC(=O)C=C(N[C@@H](Cc4ccccc4)C(=O)O)C3=O)[C@@H](C)CC[C@]12C`, the IC50 is 40.1 µM.

Consider `CC(C)(C)C1=CC(=O)C=C(NCCC(=O)O)C1=O`, for which the half-maximal inhibitory concentration (IC50) was found to be 171 µM.

A further series deals with Kocuria rhizophila. Description: Antibacterial activity against Kocuria rhizophila ATCC 9341 after 24 hrs by microbroth double dilution method. Format: functional. As to conditions: ATCC 9341, 24 h. The method in brief: as §2
In turn, `CC1=CCC[C@H]2[C@](C)(CC3=CC(=O)C=C(N[C@@H](Cc4ccccc4)C(=O)O)C3=O)[C@@H](C)CC[C@]12C` showed a minimal inhibitory concentration (MIC) of 331 µM (≈ 157 µg/mL).

Consider `CC(C)(C)C1=CC(=O)C=C(NCCC(=O)O)C1=O`, for which the lowest concentration to inhibit growth (MIC) was 2490 µM (≈ 625 µg/mL).

For a further series, the system named is Saccharomyces cerevisiae. Kind of series: Antifungal activity against Saccharomyces cerevisiae ATCC 9763 after 24 hrs by microbroth double dilution method. Format: functional. As to conditions: ATCC 9763, 24 h.
For the compound `CC1=CCC[C@H]2[C@](C)(CC3=CC(=O)C=C(N[C@@H](Cc4ccccc4)C(=O)O)C3=O)[C@@H](C)CC[C@]12C`, the MIC turned out to be 10.3 µM (≈ 4.91 µg/mL).

The compound `CC(C)(C)C1=CC(=O)C=C(NCCC(=O)O)C1=O` returned an MIC of 311 µM (≈ 78.1 µg/mL).
